We go through 17 compounds from ChEMBL document CHEMBL3045671, “Non-imidazole histamine H3 ligands: part V. synthesis and preliminary pharmacological investigation of 1-[2-thiazol-4-yl- and 1-[2-thiazol-5-yl-(2-aminoethyl)]-4-n-propylpiperazine derivatives” (Med Chem Res, 2013).

As a reminder, the pKi is −log10 of the Ki, conventionally taken in molar units.

pKi: −log10 of the molar value.

For the first assay, the target named is Histamine H3 receptor (Rattus norvegicus, UniProt Q9QYN8). The assay can be described thus: Binding affinity to Rattus norvegicus (rat) H3 receptor.
Sequence of Histamine H3 receptor (Rattus norvegicus, UniProt Q9QYN8) (Q9QYN8 whole entry): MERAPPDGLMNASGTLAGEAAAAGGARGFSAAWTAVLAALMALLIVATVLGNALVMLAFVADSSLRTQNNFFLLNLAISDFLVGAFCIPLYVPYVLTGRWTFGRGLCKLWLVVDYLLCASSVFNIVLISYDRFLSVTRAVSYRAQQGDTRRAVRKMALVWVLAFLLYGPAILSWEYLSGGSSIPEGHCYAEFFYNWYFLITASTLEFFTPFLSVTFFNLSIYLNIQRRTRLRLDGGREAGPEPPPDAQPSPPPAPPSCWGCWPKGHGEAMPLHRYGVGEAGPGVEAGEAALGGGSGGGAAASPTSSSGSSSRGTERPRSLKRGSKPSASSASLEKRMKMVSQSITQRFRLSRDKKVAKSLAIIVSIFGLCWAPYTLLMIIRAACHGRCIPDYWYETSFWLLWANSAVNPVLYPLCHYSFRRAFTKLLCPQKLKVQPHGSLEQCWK
Settings: not given
In turn, `O=C(c1ccc(OCCCN2CCCCC2)cc1)C1CC1` showed a pKi of 8.40.

For the next assay, the target named is Histamine H3 receptor (Cavia porcellus, UniProt Q9JI35). The assay is described as follows: Antagonist activity at H3 receptor in Cavia porcellus (guinea pig) jejunum assessed as inhibition of electrically evoked muscle contraction. Particulars: read-out: pA2 (converted). The gist of the method: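 Segments under 1.0 g tension, isotonic recording; 1 h equilibration with washes every 10 min. Field-stimulated maximally (15–20 V) at 0.1 Hz, 0.5 ms rectangular pulses. After 30 min stimulation, cumulative (R)-α-methylhistamine curves (half-log steps) run with pyrilamine 1 × 10⁻⁵ mol/L in bath. The curve was repeated 20 min after the test compound was added, with pyrilamine given beforehand.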
Sequence of Histamine H3 receptor (Cavia porcellus, UniProt Q9JI35) (Q9JI35 whole entry): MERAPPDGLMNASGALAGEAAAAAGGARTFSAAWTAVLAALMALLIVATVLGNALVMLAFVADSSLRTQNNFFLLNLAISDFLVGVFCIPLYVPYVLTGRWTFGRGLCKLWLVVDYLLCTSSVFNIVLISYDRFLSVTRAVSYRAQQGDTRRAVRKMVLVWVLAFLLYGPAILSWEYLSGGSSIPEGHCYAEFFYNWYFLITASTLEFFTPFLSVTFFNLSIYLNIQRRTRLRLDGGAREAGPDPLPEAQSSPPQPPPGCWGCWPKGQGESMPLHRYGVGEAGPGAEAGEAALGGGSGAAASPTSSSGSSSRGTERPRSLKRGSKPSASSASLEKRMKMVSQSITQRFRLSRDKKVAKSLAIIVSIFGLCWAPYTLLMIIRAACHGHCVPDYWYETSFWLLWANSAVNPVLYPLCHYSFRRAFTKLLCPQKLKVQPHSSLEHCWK
`CCCN1CCN(c2ncc(CCN(C)C(=O)c3ccc([N+](=O)[O-])cc3)s2)CC1`: the Kb was 17.4 nM.
Same read-out and setting: under `CCCN1CCN(c2ncc(CCN(C)C(=O)c3ccc(Cl)cc3)s2)CC1` stands 18.6 nM.
Still for that read-out and setting: under `CCCN1CCN(c2ncc(CCN(C)C(=O)c3ccc(C)cc3)s2)CC1` stands 24.5 nM.
Still for that read-out and setting: under `CCCN1CCN(c2ncc(CCN(C)C(=O)c3ccccc3)s2)CC1` stands 35.5 nM; under `CCCN1CCN(c2ncc(CCN(C)CCc3ccccc3)s2)CC1`, 24.5 nM.
Take `CCCN1CCN(c2nc(CCN(C)C(=O)c3ccc([N+](=O)[O-])cc3)cs2)CC1`: the Kb is 933 nM.
The same measure, in the same setting: as for `CCCN1CCN(c2nc(CCN(C)C(=O)c3ccc(Cl)cc3)cs2)CC1`, the figure is 589 nM; as for `CCCN1CCN(c2nc(CCN(C)C(=O)c3ccc(C)cc3)cs2)CC1`, 1580 nM.
For `CCCN1CCN(c2nc(CCN(C)C(=O)c3ccccc3)cs2)CC1`, the Kb is 2240 nM.
Still for that read-out and setting: under `CCCN1CCN(c2nc(CCN(C)CCCCCc3ccccc3)cs2)CC1` stands 204 nM; under `CCCN1CCN(c2nc(CCN(C)CCCCc3ccccc3)cs2)CC1`, 191 nM; under `CCCN1CCN(c2nc(CCN(C)CCCc3ccccc3)cs2)CC1`, 245 nM.
The same measure, in the same setting: under `CCCN1CCN(c2nc(CCN(C)Cc3ccccc3)cs2)CC1` stands 75.9 nM.
Still for that read-out and setting: as for `CCCN1CCN(c2nc(CCN(C)CCc3ccccc3)cs2)CC1`, the figure is 155 nM.
As to `CCCN(C)CCc1csc(N2CCN(CCC)CC2)n1`, the Kb is 120 nM.
Regarding `CCCN1CCN(c2nc(CCN(C)C)cs2)CC1`, the Kb was 174 nM.
